Experimental data taken from PubChem BioAssay AID463144 (The Scripps Research Institute Molecular Screening Center, 2010).

Tested on: HEK293T G6PC promoter luciferase with RORa, 20 h
Assay: inhibitors of RORa-driven G6PC promoter, late-stage follow-up, counter-screen for RORA inverse agonist project, cell-based, luminescence, single concentration (AID 463144)
Conditions: at 10 µM; hits give low values
Outline: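 System: HEK293T cells expressing full-length RORa, SRC-2 coactivator, G6PC-promoter luciferase | Compound dosing: Single nominal dose of 10 µM per compound | Schedule: 20 h compound treatment | Measured by: Reporter luminescence | Read-out basis: Average fold change versus vehicle wells | Benchmarks: DMSO-only vehicle cells as reference | Repeats: n of 6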

O=S(=O)(Nc1ccc(C(O)(C(F)(F)F)C(F)(F)F)cc1)c1cccs1
fold change: 0.64
